These results are taken from ChEMBL document CHEMBL4602686, “A Meroisoprenoid, Heptenolides, and C-Benzylated Flavonoids from Sphaerocoryne gracilis ssp. gracilis” (J Nat Prod, 2020).

The IC50 is the point on the concentration scale where inhibition reaches its midpoint.

Data set [1] relates to Hepacivirus hominis. Nature of the data set: Inhibition of (CAG)33/FF/HCV/Ren.pA51 mRNA cap-dependent translation assessed as reduction in firefly level at […] after 60 mins by dual luciferase reporter gene assay. (A reporter such as luciferase makes a cellular process visible.)
Data set [2] deals with Hepacivirus hominis. Put plainly: Inhibition of (CAG)33/FF/HCV/Ren.pA51 mRNA cap-independent translation assessed as reduction in renilla level at […] after 60 mins by dual luciferase reporter gene assay.
The test system of data set [3] is Plasmodium falciparum. Nature of the data set: Antimalarial activity against chloroquine-sensitive Plasmodium falciparum 3D7 assessed as reduction in parasite growth at 40 uM incubated for 72 hrs by DAPI staining based fluorescence assay. The format is functional, organism-based. A digest of the protocol: (§1)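 Asexual P. falciparum 3D7 growth read by a high-content imaging assay. Each compound was tested at one concentration: 20 μM for line 1 and 40 μM for line 2. The value is percentage growth inhibition. The 20 μM values are the mean of at least two independent measurements.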

The test system of data set [4] is Plasmodium falciparum. Nature of the data set: Antimalarial activity against chloroquine-resistant Plasmodium falciparum Dd2 assessed as reduction in parasite growth at 40 uM incubated for 72 hrs by DAPI staining based fluorescence assay. The class given is functional, organism-based. A digest of the protocol: (§2)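 P. falciparum Dd2 (chloroquine-resistant) growth read by high-content imaging. Isolates were screened at a single 40 μM concentration, and some were also given at 20 μM. Values are percentage growth inhibition, as the mean of at least two independent measurements.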

Data set [5] concerns Plasmodium falciparum. Nature of the data set: Antimalarial activity against chloroquine-sensitive Plasmodium falciparum 3D7 assessed as reduction in parasite growth at 20 uM incubated for 72 hrs by DAPI staining based fluorescence assay. The class given is functional, organism-based. Put shortly:
as §1

The subject of data set [6] is Plasmodium falciparum. Nature of the data set: Antimalarial activity against chloroquine-resistant Plasmodium falciparum Dd2 assessed as reduction in parasite growth at 20 uM incubated for 72 hrs by DAPI saining based fluorescence assay. The class given is functional, organism-based. A digest of the protocol: as §2
In data set [7] the test system is Plasmodium falciparum. Put plainly: Antimalarial activity against chloroquine-resistant Plasmodium falciparum Dd2 assessed as reduction in parasite growth incubated for 72 hrs by DAPI staining based fluorescence assay. The class given is functional, organism-based. The note with it: Dd2, 72 h.
Data set [8] in a line: Cytotoxicity against HEK293 cells assessed as growth inhibition at 40 uM relative to control. The following applies: human, read-out: GI. The class given is cell-based.
The subject of data set [9] is Plasmodium falciparum. Nature of the data set: Antimalarial activity against chloroquine-sensitive Plasmodium falciparum 3D7 assessed as reduction in parasite rowth incubated for 72 hrs by DAPI staining based fluorescence assay. The following applies: 3D7, 72 h. The class given is functional, organism-based.
The next data set deals with HEK293. Put plainly: Cytotoxicity against HEK293 cells. The format is cell-based. The note with it: Homo sapiens.
The subject of data set [10] is Plasmodium falciparum 3D7. Put plainly: Selectivity ratio of IC50 for HEK293 cells to IC50 for antimalarial activity against Plasmodium falciparum 3D7. The following applies: human, HEK293 cells versus Plasmodium falciparum 3D7.

The structures appear in SMILES notation. Calls of active or inactive are those of the source. The calls are words filed in the database; no cut-off is given here.

For the molecule `O=C1C[C@@H](c2ccccc2)Oc2c(Cc3cccc(O)c3O)c(O)c(Cc3cccc(O)c3O)c(O)c21`, the inhibition result in the data set with Hepacivirus hominis [1] and in the data set on Hepacivirus hominis [2] was “inactive” in each case. Moreover, the outcome in the data set on Plasmodium falciparum [3] and in the data set on Plasmodium falciparum [4] was inactive.

For `O=C1C[C@@H](c2ccccc2)Oc2c(Cc3ccccc3O)c(O)cc(O)c21`, the result with Plasmodium falciparum [5] and in the data set on Plasmodium falciparum [6] was Active.

With `O=c1cc(-c2ccccc2)oc2cc(O)cc(O)c12`, the inhibition result with Hepacivirus hominis [1] and in the data set on Hepacivirus hominis [2] was “inactive” throughout. In addition, the outcome with Plasmodium falciparum [5] and in the data set with Plasmodium falciparum [6] was Active.

For `CC(C)=CCC[C@@H](C)[C@H]1C[C@H](O)[C@@]2(C)C3=CC[C@H]4C(C)(C)[C@@H](O)CC[C@]4(C)C3=CC[C@]12C`, the outcome with Plasmodium falciparum [3] and with Plasmodium falciparum [4] was inactive.

For the molecule `COC(=O)/C=C/C(=O)C[C@H](O)COC(=O)c1ccccc1`, the results for the IC50 in the data set on Plasmodium falciparum [7] and in the data set with Plasmodium falciparum [9] were 4.1 µM and 1.4 µM, respectively. The inhibition entry in the data set with Hepacivirus hominis [1] and in the data set on Hepacivirus hominis [2] was “inactive” in each case. Also, the inhibition at 40 µM in data set [8] was determined as 100%.

Consider `O=C1C[C@@H](c2ccccc2)Oc2c(Cc3ccccc3O)c(O)c(Cc3ccccc3O)c(O)c21` [DICHAMANETIN], for which the IC50 came to 6.7 µM in the data set on Plasmodium falciparum [7] and 9.3 µM in the data set on Plasmodium falciparum [9]. For the same molecule, in data set [8], the inhibition at 40 µM is 75%.

`O=C1C[C@@H](c2ccccc2)Oc2cc(O)cc(O)c21`: the result with Plasmodium falciparum [3] and in the data set with Plasmodium falciparum [4] was inactive.

`O=C1C[C@@H](c2ccccc2)Oc2cc(O)c(Cc3cccc(O)c3O)c(O)c21`: the inhibition result with Hepacivirus hominis [1] and in the data set on Hepacivirus hominis [2] was “inactive” in each case. Also, the outcome in the data set with Plasmodium falciparum [5] and in the data set on Plasmodium falciparum [6] was Active.

Consider `CC(=O)O[C@@H](/C=C1/C=CC(=O)O1)COC(=O)c1ccccc1`, for which the IC50 in the data set on Plasmodium falciparum [7] came out at 6.7 µM; with HEK293, 11.8 µM; in the data set with Plasmodium falciparum [9] it was 4.8 µM. The selectivity ratio in [10] is 3.

In the case of `O=C1C[C@@H](c2ccccc2)Oc2cc(O)c(Cc3ccccc3O)c(O)c21`, the outcome in the data set on Plasmodium falciparum [5] and in the data set on Plasmodium falciparum [6] was Active.

Consider `O=C1C=C/C(=C/[C@H](O)CO)O1`, for which the IC50 with Plasmodium falciparum [9] was found to be 10.5 µM.

For `C[C@@](O)(COC(=O)/C=C/c1ccccc1)[C@H](O)COC(=O)c1ccccc1`, the result in the data set with Plasmodium falciparum [3] and in the data set on Plasmodium falciparum [4] was inactive.

`O=c1cc(-c2ccccc2)oc2c(Cc3cccc(O)c3O)c(O)cc(O)c12`: the inhibition entry in the data set with Hepacivirus hominis [1] and in the data set with Hepacivirus hominis [2] was “inactive” each time. In addition, the outcome in the data set on Plasmodium falciparum [5] and in the data set on Plasmodium falciparum [6] was Active.

Turning to `O=C1C=C/C(=C/[C@H](O)COC(=O)c2ccccc2)O1`, the inhibition result with Hepacivirus hominis [1] and in the data set with Hepacivirus hominis [2] was “inactive” each time. Moreover, the IC50 in the data set on Plasmodium falciparum [9] turned out to be 3.7 µM.
